Laboratory results: ChEMBL document CHEMBL1949555, “Piperazine-2,3-dicarboxylic acid derivatives as dual antagonists of NMDA and GluK1-containing kainate receptors” (J Med Chem, 2012)

What was measured:
[1] = target: Glutamate NMDA receptor; Grin1/Grin2a (Rattus norvegicus, UniProt P35439+Q00959); assay: Antagonist activity at rat recombinant GluN1/GluN2A receptor expressed in Xenopus laevis oocytes assessed as inhibition of glutamate-induced response by two-electrode voltage-clamp electrophysiology assay; type: functional, cell-based, Oocyte; settings: read-out: Ki(app)
Sequence of Glutamate NMDA receptor; Grin1/Grin2a (Q00959 whole entry, other chains not shown): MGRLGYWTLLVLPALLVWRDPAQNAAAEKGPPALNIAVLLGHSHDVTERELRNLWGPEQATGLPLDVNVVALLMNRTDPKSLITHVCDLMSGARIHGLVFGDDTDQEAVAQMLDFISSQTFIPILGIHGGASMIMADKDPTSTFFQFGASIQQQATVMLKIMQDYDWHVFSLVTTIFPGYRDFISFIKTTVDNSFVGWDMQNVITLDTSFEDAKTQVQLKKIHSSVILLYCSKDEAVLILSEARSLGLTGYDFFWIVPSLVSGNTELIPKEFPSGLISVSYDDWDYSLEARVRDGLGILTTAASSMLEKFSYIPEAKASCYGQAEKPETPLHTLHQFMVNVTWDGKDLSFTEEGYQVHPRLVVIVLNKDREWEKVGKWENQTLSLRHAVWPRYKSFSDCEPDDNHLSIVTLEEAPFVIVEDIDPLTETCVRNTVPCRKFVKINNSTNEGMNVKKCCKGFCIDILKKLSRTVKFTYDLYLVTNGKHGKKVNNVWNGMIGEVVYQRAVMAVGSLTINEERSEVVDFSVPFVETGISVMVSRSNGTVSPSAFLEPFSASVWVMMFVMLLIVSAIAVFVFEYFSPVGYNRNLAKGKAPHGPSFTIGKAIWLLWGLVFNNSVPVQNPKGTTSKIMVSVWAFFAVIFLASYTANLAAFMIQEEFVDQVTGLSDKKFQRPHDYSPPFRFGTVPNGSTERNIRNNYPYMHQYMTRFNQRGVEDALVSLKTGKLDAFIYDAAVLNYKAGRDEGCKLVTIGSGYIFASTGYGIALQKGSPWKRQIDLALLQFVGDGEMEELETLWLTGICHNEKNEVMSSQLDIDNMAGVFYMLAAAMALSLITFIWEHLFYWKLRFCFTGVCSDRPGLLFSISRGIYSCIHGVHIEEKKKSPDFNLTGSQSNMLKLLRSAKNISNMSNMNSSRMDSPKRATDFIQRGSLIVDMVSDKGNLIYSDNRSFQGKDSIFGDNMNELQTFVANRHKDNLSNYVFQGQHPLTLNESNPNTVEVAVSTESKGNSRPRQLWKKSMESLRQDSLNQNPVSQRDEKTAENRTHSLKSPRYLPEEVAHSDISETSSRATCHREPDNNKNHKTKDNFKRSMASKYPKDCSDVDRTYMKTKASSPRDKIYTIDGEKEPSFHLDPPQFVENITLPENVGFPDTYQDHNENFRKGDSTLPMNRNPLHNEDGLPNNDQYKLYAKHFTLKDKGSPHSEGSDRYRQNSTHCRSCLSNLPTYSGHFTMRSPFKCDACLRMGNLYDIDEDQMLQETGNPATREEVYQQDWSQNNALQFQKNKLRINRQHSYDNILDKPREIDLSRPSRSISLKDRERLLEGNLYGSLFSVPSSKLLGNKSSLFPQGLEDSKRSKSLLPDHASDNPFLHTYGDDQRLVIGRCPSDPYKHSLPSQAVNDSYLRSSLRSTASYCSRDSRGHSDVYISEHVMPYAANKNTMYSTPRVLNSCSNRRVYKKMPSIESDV

[2] = target: Glutamate NMDA receptor; Grin1/Grin2b (Rattus norvegicus, UniProt P35439+Q00960); assay: Antagonist activity rat recombinant GluN1/GluN2B receptor expressed in Xenopus laevis oocytes assessed as inhibition of glutamate-induced response by two-electrode voltage-clamp electrophysiology assay; type: functional, cell-based, Oocyte; settings: read-out: Ki(app)
Sequence of Glutamate NMDA receptor; Grin1/Grin2b (Q00960 whole entry, other chains not shown): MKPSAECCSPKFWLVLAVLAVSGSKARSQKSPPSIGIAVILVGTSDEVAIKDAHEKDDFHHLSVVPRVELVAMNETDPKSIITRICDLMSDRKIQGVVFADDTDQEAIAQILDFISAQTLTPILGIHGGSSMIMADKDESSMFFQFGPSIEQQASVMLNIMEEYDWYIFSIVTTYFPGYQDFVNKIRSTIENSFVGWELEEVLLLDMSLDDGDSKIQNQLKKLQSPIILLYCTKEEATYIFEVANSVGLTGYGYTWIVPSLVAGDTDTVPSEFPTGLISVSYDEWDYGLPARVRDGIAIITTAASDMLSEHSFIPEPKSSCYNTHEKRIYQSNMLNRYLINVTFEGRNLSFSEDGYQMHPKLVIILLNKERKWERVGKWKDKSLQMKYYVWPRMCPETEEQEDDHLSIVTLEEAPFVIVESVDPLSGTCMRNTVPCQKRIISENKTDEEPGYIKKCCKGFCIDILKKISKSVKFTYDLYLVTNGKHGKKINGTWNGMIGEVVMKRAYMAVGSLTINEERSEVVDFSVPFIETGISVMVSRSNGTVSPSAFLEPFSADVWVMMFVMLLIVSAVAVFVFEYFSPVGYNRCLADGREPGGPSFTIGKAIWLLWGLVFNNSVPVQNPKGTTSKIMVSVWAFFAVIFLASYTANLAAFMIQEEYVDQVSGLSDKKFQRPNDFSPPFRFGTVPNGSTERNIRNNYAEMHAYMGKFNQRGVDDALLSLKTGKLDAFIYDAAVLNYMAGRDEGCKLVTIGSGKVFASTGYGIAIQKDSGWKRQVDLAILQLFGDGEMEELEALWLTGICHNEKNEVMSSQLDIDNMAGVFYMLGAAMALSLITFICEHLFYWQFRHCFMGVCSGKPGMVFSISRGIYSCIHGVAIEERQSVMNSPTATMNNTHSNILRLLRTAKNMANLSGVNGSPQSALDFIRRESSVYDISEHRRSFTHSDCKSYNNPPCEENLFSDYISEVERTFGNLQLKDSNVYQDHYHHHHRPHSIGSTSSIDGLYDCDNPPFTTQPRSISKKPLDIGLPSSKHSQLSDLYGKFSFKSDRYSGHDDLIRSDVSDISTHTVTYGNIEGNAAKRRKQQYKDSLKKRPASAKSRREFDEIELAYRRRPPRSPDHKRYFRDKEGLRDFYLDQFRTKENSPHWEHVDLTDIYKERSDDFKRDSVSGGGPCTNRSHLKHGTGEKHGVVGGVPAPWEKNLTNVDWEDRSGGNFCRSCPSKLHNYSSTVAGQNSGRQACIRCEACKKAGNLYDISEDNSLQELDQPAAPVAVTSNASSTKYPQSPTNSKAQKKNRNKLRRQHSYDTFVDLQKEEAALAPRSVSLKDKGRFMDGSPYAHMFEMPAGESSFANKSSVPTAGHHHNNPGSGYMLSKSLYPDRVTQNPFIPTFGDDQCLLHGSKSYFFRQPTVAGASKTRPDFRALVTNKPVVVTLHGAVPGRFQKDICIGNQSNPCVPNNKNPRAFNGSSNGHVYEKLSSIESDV
How it was run: (§1)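 Two-electrode voltage clamp of oocytes expressing rat GluN1a with the given GluN2 subunit, held at −60 mV in buffer of 116 mM NaCl, 2 mM KCl, 0.3 mM BaCl2, 5 mM HEPES, pH 7.4. Response is the steady plateau to bath-applied 10 μM L-glutamate plus 10 μM glycine. IC50 converted to apparent Ki via Ki = IC50/(1 + [agonist]/EC50). Means ± s.e.m.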

[3] = target: Glutamate NMDA receptor; Grin1/Grin2c (Rattus norvegicus, UniProt P35439+Q00961); assay: Antagonist activity rat recombinant GluN1/GluN2C receptor expressed in Xenopus laevis oocytes assessed as inhibition of glutamate-induced response by two-electrode voltage-clamp electrophysiology assay; type: functional, cell-based, Oocyte; settings: read-out: Ki(app); how it was run: as §1
[4] = target: Ionotropic glutamate receptor NMDA 1/2D (Rattus norvegicus, UniProt P35439+Q62645); assay: Antagonist activity rat recombinant GluN1/GluN2D receptor expressed in Xenopus laevis oocytes assessed as inhibition of glutamate-induced response by two-electrode voltage-clamp electrophysiology assay; type: functional, cell-based, Oocyte; settings: read-out: Ki(app)
Sequence of Ionotropic glutamate receptor NMDA 1/2D (Q62645 whole entry, other chains not shown): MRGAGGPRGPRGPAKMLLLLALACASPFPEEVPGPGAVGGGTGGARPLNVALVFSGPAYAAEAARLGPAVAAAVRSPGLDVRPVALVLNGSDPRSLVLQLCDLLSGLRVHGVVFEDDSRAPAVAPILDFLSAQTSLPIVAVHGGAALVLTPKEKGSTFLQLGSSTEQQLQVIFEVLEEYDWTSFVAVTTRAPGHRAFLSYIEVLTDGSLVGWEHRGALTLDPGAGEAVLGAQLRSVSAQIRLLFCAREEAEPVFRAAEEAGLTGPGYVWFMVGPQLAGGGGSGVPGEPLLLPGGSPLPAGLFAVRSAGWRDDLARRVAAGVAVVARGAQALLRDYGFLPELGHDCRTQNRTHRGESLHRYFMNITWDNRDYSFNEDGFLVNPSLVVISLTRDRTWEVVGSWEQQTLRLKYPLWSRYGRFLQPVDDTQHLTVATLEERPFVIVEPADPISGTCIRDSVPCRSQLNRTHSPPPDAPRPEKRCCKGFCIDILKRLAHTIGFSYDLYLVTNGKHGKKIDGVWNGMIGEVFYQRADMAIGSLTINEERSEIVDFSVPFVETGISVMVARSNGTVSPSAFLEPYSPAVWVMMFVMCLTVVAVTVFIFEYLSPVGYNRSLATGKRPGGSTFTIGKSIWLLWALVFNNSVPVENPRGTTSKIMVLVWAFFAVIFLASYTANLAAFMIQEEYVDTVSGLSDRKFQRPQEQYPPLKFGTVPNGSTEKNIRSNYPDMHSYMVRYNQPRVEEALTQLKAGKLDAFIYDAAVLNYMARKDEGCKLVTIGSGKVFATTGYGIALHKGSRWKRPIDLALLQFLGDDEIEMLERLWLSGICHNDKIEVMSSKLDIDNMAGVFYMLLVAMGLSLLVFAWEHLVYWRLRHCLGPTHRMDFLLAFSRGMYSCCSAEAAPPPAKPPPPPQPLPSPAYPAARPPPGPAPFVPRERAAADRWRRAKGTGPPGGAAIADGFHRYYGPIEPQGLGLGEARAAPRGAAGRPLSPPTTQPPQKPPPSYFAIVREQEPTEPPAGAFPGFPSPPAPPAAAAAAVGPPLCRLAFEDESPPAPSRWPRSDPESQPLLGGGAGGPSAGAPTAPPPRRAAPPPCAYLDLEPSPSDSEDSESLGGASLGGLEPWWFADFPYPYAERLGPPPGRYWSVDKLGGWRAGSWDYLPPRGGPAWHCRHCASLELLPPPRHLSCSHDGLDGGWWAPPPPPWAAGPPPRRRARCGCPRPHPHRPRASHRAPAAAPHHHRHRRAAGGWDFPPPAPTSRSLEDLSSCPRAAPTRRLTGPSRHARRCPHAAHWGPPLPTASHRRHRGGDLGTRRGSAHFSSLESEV

[5] = target: Glutamate receptor ionotropic, kainate 1 (Homo sapiens, UniProt P39086); assay: Antagonist activity at human recombinant GluK1 receptor expressed in human HEK293 cells assessed as inhibition of glutamate-stimulated calcium influx by fluorescence assay; type: functional, cell-based
How it was run: (§2)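 HEK293 lines stably expressing homomeric human GluK1(Q) or GluK2(Q), passaged no more than 20 times. Ca2+ influx is read as fluorescence, with concanavalin A present. Test compound is added in a first run, then L-glutamate plus antagonist in a second run (final glutamate 30 μM for GluK1, 10 μM for GluK2). IC50 values are converted to KB. Means ± s.e.m.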

[6] = target: Glutamate receptor ionotropic, kainate 2 (Homo sapiens, UniProt Q13002); assay: Antagonist activity at human recombinant GluK2 receptor expressed in human HEK293 cells assessed as inhibition of glutamate-stimulated calcium influx by fluorescence assay; type: functional, cell-based; how it was run: as §2

SMILES: O=C(O)[C@H]1NCCN(C(=O)CCc2ccc3ccccc3c2)[C@H]1C(=O)O (relative stereo)
- Ki [1]: 5.1 µM
- Ki [2]: 2.3 µM
- Ki [3]: 4.1 µM
- Ki [4]: 2700 nM
- Kb [5]: 67.8 µM

SMILES: O=C(O)C1NCCN(C(=O)c2ccc3c(ccc4ccccc43)c2)C1C(=O)O (racemic) [listing 1 of 2 here]
- Ki [1]: 0.55 µM
- Ki [2]: 0.31 µM
- Ki [3]: 0.1 µM
- Ki [4]: 130 nM

SMILES: O=C(O)[C@H]1NCCN(C(=O)c2ccc3cc(I)ccc3c2)[C@H]1C(=O)O (relative stereo)
- Ki [1]: 3 µM
- Ki [2]: 1.3 µM
- Ki [3]: 1.8 µM
- Ki [4]: 1600 nM
- Kb [5]: 7.5 µM
- Kb [6]: > 100 µM

SMILES: O=C(O)[C@H]1NCCN(C(=O)c2ccc3cc(F)ccc3c2)[C@H]1C(=O)O (relative stereo)
- Ki [1]: 7.4 µM
- Ki [2]: 12.3 µM
- Ki [3]: 3.6 µM
- Ki [4]: 5100 nM
- Kb [5]: 52.9 µM

SMILES: O=C(O)[C@H]1NCCN(C(=O)c2ccc(C#Cc3ccccc3)cc2)[C@H]1C(=O)O (relative stereo)
- Ki [1]: 138 µM
- Ki [2]: 24.1 µM
- Ki [3]: 21.4 µM
- Ki [4]: 10500 nM
- Kb [6]: > 100 µM

SMILES: O=C(O)[C@H]1NCCN(C(=O)c2ccc3cc(Br)ccc3c2)[C@H]1C(=O)O (relative stereo)
- Ki [1]: 4.1 µM
- Ki [2]: 2.7 µM
- Ki [3]: 2.1 µM
- Ki [4]: 2200 nM
- Kb [5]: 16.2 µM

SMILES: O=C(O)C1NCCN(C(=O)c2ccc3c(ccc4ccccc43)c2)C1C(=O)O (racemic) [listing 2 of 2 here]
- Kb [5]: 7.5 µM
- Kb [6]: > 100 µM

SMILES: O=C(O)[C@H]1NCCN(C(=O)c2ccc(/N=N/c3ccccc3)cc2)[C@H]1C(=O)O (relative stereo)
- Ki [1]: 99.3 µM
- Ki [2]: 12.9 µM
- Ki [3]: 28 µM
- Ki [4]: 10800 nM
- Kb [6]: > 100 µM

SMILES: O=C(O)[C@@H]1NCCN(C(=O)c2ccc3c(ccc4ccccc43)c2)[C@H]1C(=O)O (racemic)
- Ki [4]: 6000 nM
- Kb [5]: 59.2 µM

SMILES: O=C(O)[C@H]1NCCN(C(=O)c2ccc3cc(Cl)c4ccccc4c3c2)[C@H]1C(=O)O (relative stereo)
- Ki [1]: 7.2 µM
- Ki [2]: 15.2 µM
- Ki [3]: 3.2 µM
- Ki [4]: 1700 nM
- Kb [5]: 21.8 µM

SMILES: O=C(O)[C@H]1NCCN(S(=O)(=O)c2ccc(-c3ccccc3)cc2)[C@H]1C(=O)O
- Ki [4]: 10900 nM
- Kb [5]: > 100 µM

SMILES: O=C(O)[C@H]1NCCN(C(=O)c2ccc3c(c2)CCc2ccccc2-3)[C@H]1C(=O)O
- Ki [4]: 570 nM
- Kb [5]: 14.1 µM
- Kb [6]: > 100 µM

SMILES: O=C(O)[C@H]1NCCN(C(=O)c2ccc3ccccc3c2)[C@H]1C(=O)O
- Kb [5]: 45.6 µM

SMILES: O=C(O)[C@H]1NCCN(Cc2ccc3c(ccc4ccccc43)c2)[C@H]1C(=O)O
- Ki [4]: 3200 nM
- Kb [5]: 39 µM

SMILES: O=C(O)[C@H]1NCCN(C(=O)c2ccc(-c3ccccc3)cc2)[C@H]1C(=O)O
- Ki [4]: 4300 nM
- Kb [5]: 9.8 µM
- Kb [6]: > 100 µM

SMILES: O=C(O)C1NCCN(C(=O)c2ccc3c(ccc4ccccc43)c2)C1C(=O)O (single isomer, unassigned; (+))
- Kb [5]: 82 µM

SMILES: O=C(O)[C@H]1NCCN(C(=O)c2ccc3c(ccc4cc(Br)ccc43)c2)[C@H]1C(=O)O
- Ki [4]: 150 nM
- Kb [5]: 8 µM
- Kb [6]: > 100 µM

SMILES: O=C(O)[C@H]1NCCN(C(=O)c2ccc3cc4ccccc4cc3c2)[C@H]1C(=O)O (relative stereo)
- Ki [1]: 10.5 µM
- Ki [2]: 5.2 µM
- Ki [3]: 3.4 µM
- Ki [4]: 2500 nM
- Kb [5]: 14.4 µM
- Kb [6]: > 100 µM

SMILES: O=C(O)[C@H]1NCCN(C(=O)c2ccc3c(c2)CCc2cc(Br)ccc2-3)[C@H]1C(=O)O
- Ki [4]: 1000 nM
- Kb [5]: 11.5 µM
